Results on seven compounds are retold here after ChEMBL document CHEMBL1137412, “Molecular tongs containing amino acid mimetic fragments: new inhibitors of wild-type and mutated HIV-1 protease dimerization” (J Med Chem, 2006).

By half-life is commonly meant the time in which the quantity being followed falls by half. For orientation: Ki means a dissociation constant, usually derived from enzyme kinetics or from competition with a known ligand. Read a high Ki as weaker binding. By inhibition is commonly meant the share of the control response that was lost under treatment. A lower inhibition goes with little suppression.

The nature of data set [1]: Stability in presence of 20% fetal calf serum. In kind it is ADME. The conditions noted are these: cattle. The essentials:
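Compound incubated in RPMI medium containing 20% fetal calf serum at 37 °C for up to 2 days. Incubation stopped with ethanol, mixture chilled to 4 °C and centrifuged, and clear supernatant analysed by RP-HPLC. Half-life from least-squares linear regression of log[I] versus time, using at least five points.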

Data set [2] addresses T1, Human immunodeficiency virus type 1 protease (Human immunodeficiency virus 1, UniProt Q72874). The data set is described as follows: Inhibition of wild type HIV1 protease dimerization. The essentials: (§1)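 Recombinant HIV-1 protease (wild-type or mutant) assayed fluorometrically with substrate DABCYL-γ-abu-Ser-Gln-Asn-Tyr-Pro-Ile-Val-Gln-EDANS (emission 490 nm). Conditions: 100 mM sodium acetate, 1 mM EDTA, 1 M NaCl, pH 4.7, 30 °C, 3% v/v DMSO final. Typically 7.5 nM enzyme and 5.2 µM substrate.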

The target of data set [3] is T1, Human immunodeficiency virus type 1 protease. As to the kind of experiment: Inhibition of wild type HIV1 protease. The method in brief: as §1
The target of data set [4] is Human immunodeficiency virus type 1 protease (Human immunodeficiency virus 1, UniProt Q72874, D30N). The data set is described as follows: Inhibition of dimerization of HIV1 protease D30N mutant. The essentials:
as §1

The target in data set [5] is T1, Human immunodeficiency virus type 1 protease. As to the kind of experiment: Inhibition of dimerization of HIV1 protease […] mutant. The essentials: as §1
Data set [6] has the same target. As to the kind of experiment: Inhibition of dimerization of HIV1 protease ANAM-11 mutant. The essentials:
as §1

Data set [7] shares this target. The data set is described as follows: Inhibition of dimerization of HIV1 protease MDR-HM mutant. The essentials:
as §1

Data set [8] deals with Human immunodeficiency virus type 1 protease (Human immunodeficiency virus 1, UniProt Q72874, V82A). As to the kind of experiment: Inhibition of dimerization of HIV1 protease V82A mutant. The essentials:
as §1

In data set [9] the target is Human immunodeficiency virus type 1 protease (Human immunodeficiency virus 1, UniProt Q72874, G48V/L90M). As to the kind of experiment: Inhibition of dimerization of HIV1 protease G48V/L90M mutant. The method in brief: as §1
Data set [10] deals with Human immunodeficiency virus type 1 protease (Human immunodeficiency virus 1) (UniProt Q72874). As to the kind of experiment: Inhibition of wild type HIV1 protease dimerization at 5 uM.
Data set [11] shares this target. The data set is described as follows: Inhibition of wild type HIV1 protease at 5 uM. The essentials: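 Recombinant wild-type HIV-1 protease (7.5 nM) was run with fluorogenic substrate DABCYL-γ-abu-Ser-Gln-Asn-Tyr-Pro-Ile-Val-Gln-EDANS (5.2 µM) in 100 mM sodium acetate, 1 mM EDTA, 1 M NaCl, pH 4.7, 30 °C. DMSO was kept at 3% v/v final. Emission was read at 490 nm. Percent inhibition was measured at 5 µM compound.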

Regarding `COC(=O)[C@@H](NC(=O)[C@H](CC(C)C)NC(=O)[C@@H](NC(=O)CCCOc1ccc2ccc(OCCCC(=O)N[C@H](C(=O)N[C@@H](CC(C)C)C(=O)N[C@H](C(=O)OC)C(C)C)C(C)C)cc2c1)C(C)C)C(C)C`, the half-life in [1] is 28 h.
For `COC(=O)[C@@H](NC(=O)[C@H](CC(C)C)NC(=O)[C@@H](NC(=O)CCCOc1ccc2ccc(OCCCC(=O)N[C@H](C(=O)NNC(=O)c3cc(NC(C)=O)ccc3OC)C(C)C)cc2c1)C(C)C)C(C)C`, in data set [2], the affinity corresponds to a Ki of 0.2 µM.
In data set [3], `CC[C@H](C)[C@H](NC(=O)Cn1c(C)ccc(NC(=O)CCCOc2ccc3ccc(OCCCC(=O)N[C@H](C(=O)N[C@H](CC(C)C)C(=O)N[C@H](C(=O)OC)C(C)C)C(C)C)cc3c2)c1=O)C(=O)N[C@H](C(N)=O)[C@@H](C)O` displayed an inhibition constant Ki of 9.7 µM.
As for `COC(=O)[C@@H](NC(=O)[C@@H](CC(C)C)NC(=O)[C@@H](NC(=O)CCCOc1ccc2ccc(OCCCC(=O)NC(C(=O)Nc3cccn(CC(N)=O)c3=O)C(C)C)cc2c1)C(C)C)C(C)C` (some centres undefined), the inhibition constant (Ki) in data set [4] was 0.5 µM; in data set [2], 0.4 µM; in data set [5] it was 0.1 µM; in data set [6], 0.2 µM; in data set [7] it was 4.8 µM; in [8], 0.24 µM. The same compound gave a Ki in data set [9] of 0.5 µM.
Consider `COC(=O)[C@@H](NC(=O)[C@H](CC(C)C)NC(=O)[C@@H](NC(=O)CCCOc1ccc2ccc(OCCCC(=O)N[C@H](C(=O)Nc3cccn(CC(N)=O)c3=O)C(C)C)cc2c1)C(C)C)C(C)C`, for which the half-life in data set [1] was 41 h.
`COC(=O)[C@@H](NC(=O)[C@H](CC(C)C)NC(=O)[C@@H](NC(=O)CCCOc1ccc2ccc(OCCCC(=O)NNC(=O)c3cc(N)ccc3OC)cc2c1)C(C)C)C(C)C`: the inhibition in data set [10] and in data set [11] was 28% throughout.
For `COC(=O)[C@@H](NC(=O)[C@@H](CC(C)C)NC(=O)[C@@H](NC(=O)CCCOc1ccc2ccc(OCCCC(=O)Nc3ccc(C)n(CC(=O)Nc4ccc(C)n(CC(=O)OC(C)(C)C)c4=O)c3=O)cc2c1)C(C)C)C(C)C`, in data set [3], the affinity corresponds to a Ki of 8.4 µM.
